In the library only some 1.8% were active in any assay of this set; here they are far more common.
UPR CHOP act: apoptotic UPR (CHOP) activation; AID 449763; activation, % at 10 µM; 330,000 tested, 0.34% active; CHO-CHOP luciferase reporter, luminescence; percent of tunicamycin response over DMSO baseline;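 active means at 10 µM dose, activation of 40% or more, normalized to positive control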
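Dosing – one dose, 10 µM in 0.5% DMSO · System – CHO-CHOP cells, stable luciferase reporter of PERK-eIF2a-CHOP signalling · Input – 500 cells/well · Control set – tunicamycin 10 µg/mL final as positive, DMSO-only wells as negative · Timing – 6 h compound treatment, 37 °C · Measure – % activation vs tunicamycin · Technique – luminescence read with Steady-Glo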
Jurkat NFkB inh: lowers PMA/ionomycin-induced NF-kB signal in Jurkat cells; inhibition, % at 4 µM; PMA/ionomycin-induced NF-kB luciferase reporter, luminescence; 330,000 tested, 0.53% active; in the data active means inhibition above about 50%
697 NFkB inh: lowers PMA/ionomycin-induced NF-kB signal in 697 B cells | 697 B-cell NF-kB luciferase reporter, 16 h | inhibition, % at 4 µM | 330,000 tested, 0.33% active; in the data active means inhibition above about 35%
CRFR2-BP antag: CRF-BP/CRF-R2 complex antagonism; HEK293 CRF-R2/CRF-BP, CRF-induced calcium fluorescence; inhibition, % at 11.8 µM; 350,000 tested, 0.59% active;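 active means inhibition of the ligand-induced calcium signal above about 50% at the single tested concentration, limit read from the data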
UPR XBP1 act: activators of adaptive arm of unfolded protein response (XBP1); 330,000 tested, 0.33% active; CHO-XBP1 luciferase reporter, IRE1-XBP1 UPR activation, luminescence; percent of tunicamycin response, DMSO as zero; activation, % at 20 µM; AID 463104;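 active means versus positive control, 20 µM dose yields 30% or more activation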
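assay system = CHO-XBP1 luciferase reporter cells | amount = 1000 cells/well | buffer or medium = F12 plus 10% FBS | compound dosing = single point, 20 µM final compound, 1% DMSO | incubation = 16-18 h cell attachment at 37 °C, then 6 h compound exposure | detection = Steady-Glo luminescence read | controls = tunicamycin 10 µg/mL and vehicle-only wells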
Each line names hits and unclear results; the compound was inactive in the other large screens.

N#C/C(=C\c1ccc(O)c(O)c1)C(=O)N1CCc2ccccc21	UPR CHOP act 174.6
N#Cc1c(N)n(-c2cccc(C(=O)O)c2)c2nc3ccccc3nc12	CRFR2-BP antag 57.2
Cc1ccc(NC2=CC(=O)C(=O)c3ccccc32)cc1	UPR CHOP act 45
CN(C)c1ccc(-c2cc(O)c3ncccc3c2)cc1	none
Cc1nc2nc(SCC(=O)c3cccc([N+](=O)[O-])c3)[nH]c2cc1Br	CRFR2-BP antag 67.1
O=C(CCc1ccccc1)Nc1c(F)cccc1F	CRFR2-BP antag 52.5
Cc1ccc(C)c(Cn2nnc3c(=O)[nH]c(C4CCCN(S(=O)(=O)Cc5ccccc5)C4)nc32)c1 (centres undefined)	UPR XBP1 act 102.8
O=C(NCc1ccccn1)C1CCN(S(=O)(=O)c2ccccc2)CC1	none
COc1ccc(OC)c(/C=N/n2c(-c3n[nH]c4c3CCC4)n[nH]c2=S)c1	none
COc1cccc(NC(=O)COC(=O)c2ccccc2C(=O)N2CCN(c3ccccc3)CC2)c1	CRFR2-BP antag 68.6
O=C1/C(=C\c2ccc(O)cc2)SC(=S)N1Cc1ccccc1	none
Oc1ccc(C=NNC(=S)Nc2ccccc2)nc1	none (no result: UPR CHOP act, Jurkat NFkB inh, 697 NFkB inh, UPR XBP1 act)
O=[N+]([O-])c1ccc(O)c(Nc2ncnc3ccc(Br)cc23)c1	CRFR2-BP antag 65.6
COC(=O)CSC1=NS(=O)(=O)c2ccccc21	CRFR2-BP antag 91.6
O=c1oc2ccccc2c(O)c1Cc1cc(Cl)c2cccnc2c1O	none
COC(=O)C1C(c2ccccc2)C(C(=O)OCc2ccco2)C1c1ccccc1 (centres undefined)	CRFR2-BP antag 59.0
O=C(Cn1nc(-c2ccccc2)ccc1=O)N1CCOCC1	none
Cc1noc(C)c1COC(=O)c1cccc(S(=O)(=O)N2c3ccccc3CC2C)c1 (centres undefined)	CRFR2-BP antag 56
CCn1c(NC(C)=O)c(-c2ccccc2Cl)c(=O)c2ccccc21	none
Cc1noc(NS(=O)(=O)c2ccc(NC(=O)CS(=O)(=O)c3ccccc3)cc2)c1C	CRFR2-BP antag 59.7
COCc1ccc(CN2CCC(C(=O)Nc3cccc(-c4cscn4)c3)CC2)o1	CRFR2-BP antag 89.8
O=C1/C(=C\c2cccc([N+](=O)[O-])c2O)SC(=S)N1Cc1ccccc1	CRFR2-BP antag 77.0 (no result: UPR CHOP act, Jurkat NFkB inh, 697 NFkB inh, UPR XBP1 act)
Cc1ccccc1CS(=O)(=O)c1nnc([C@H](CC(C)C)NC(=O)OC(C)(C)C)o1	none
CCCCOc1ccc2c(c1)/C(=C(\C(Cl)=C(Cl)Cl)[N+](=O)[O-])N2	CRFR2-BP antag 68
CC(=O)N1N=C(c2ccc(Cl)cc2)CC1c1ccc([N+](=O)[O-])cc1 (centres undefined)	none
Cc1ccc(S(=O)(=O)N(C)c2ccc(OCC(=O)Nc3cc(C(=O)O)ccc3Cl)cc2)cc1	none (no result: UPR CHOP act, Jurkat NFkB inh, 697 NFkB inh, UPR XBP1 act)
COc1ccc(CN2CCS(=O)(=O)CC2)cc1OC	CRFR2-BP antag 64
C[C@@H](CO)NC(=O)c1ccc2c3n(nc2c1)-c1ccc(Cl)cc1CO3	none
Cc1ccc(CN2CC(C(=O)N(C)CC(=O)Nc3cccc(F)c3)CC2=O)cc1 (centres undefined)	none
Cc1ccccc1OCC(=O)OCC(=O)c1c[nH]c2ccccc12	CRFR2-BP antag 87
CC(C)(C)c1ccc(C(=O)CS(=O)(=O)c2ccccc2)cc1	CRFR2-BP antag 77.4
COc1ccc(C(=O)C=Cc2ccc(OCc3ccccc3)c(OC)c2)cc1OC	none (no result: UPR CHOP act, Jurkat NFkB inh, 697 NFkB inh, UPR XBP1 act)
Cc1ccc(C)c(C(C)NC(=O)c2ccccc2Br)c1 (centres undefined)	CRFR2-BP antag 64
CCCCOc1ccc(OC(=O)Nc2cc(Cl)ccc2OC)cc1	CRFR2-BP antag 80.8
N/C(CN1CCCCC1)=N\S(=O)(=O)c1cc(Cl)cc(Cl)c1	CRFR2-BP antag 112.8
O=[N+]([O-])c1ccc(O)c(Nc2ncnc3ccccc23)c1	CRFR2-BP antag 62.7
COc1ccc(CCn2c(=O)c3cccnc3n(Cc3cccc([N+](=O)[O-])c3)c2=O)cc1OC	CRFR2-BP antag 52.0
O=C(Nc1cccc(S(=O)(=O)N2CCCCC2)c1)c1ccccc1NS(=O)(=O)c1ccc(F)cc1	CRFR2-BP antag 85
O=C(Cc1ccccc1)NC(=S)Nc1ccc(OC(F)F)cc1	none
CC(O)(CC(=O)O)CC(=O)O	none (no result: CRFR2-BP antag)
Cc1nnc(NC(=O)c2cc(-c3ccncc3)nc3c(C)cccc23)s1	none
O=C(CCn1nc(-c2ccccc2)ccc1=O)N1CCOCC1	CRFR2-BP antag 120
CCN1CCN(CC(=O)N2N=CCC2c2ccccc2)CC1 (centres undefined)	CRFR2-BP antag 69.7
CCCCCCCCCCCC(=O)NC(Cc1ccc(OC)c([N+](=O)[O-])c1)C(=O)O (centres undefined)	CRFR2-BP antag 55
N#C/C(=C\c1ccc(O)c(O)c1)C(=O)NCCc1ccccc1	UPR CHOP act 222.6
O=C(Nc1cc(S(=O)(=O)N2CCCCC2)ccc1O)c1ccccc1NS(=O)(=O)c1ccc(F)c(F)c1	CRFR2-BP antag 81
S=C(NC1CCCCC1)N1CCOCCOCCN(C(=S)NC2CCCCC2)CCOCCOCC1	CRFR2-BP antag 115
COc1cc(/C=C2\SC(=O)N(Cc3ccc(Cl)cc3)C2=O)cc([N+](=O)[O-])c1O	CRFR2-BP antag 54.7 (no result: UPR CHOP act, Jurkat NFkB inh, 697 NFkB inh, UPR XBP1 act)
N#Cc1ccc(CN2CCN(C(=O)CN3C(=O)NC4(CCCC4)C3=O)CC2)cc1	none
C=CC(=O)Oc1ccc(N2Cc3ccccc3C2=O)cc1	CRFR2-BP antag 97
CC1=C(c2ccccc2)C(O)(c2ccccc2)C(C)C1=O (centres undefined)	CRFR2-BP antag 59.1 (no result: UPR CHOP act, Jurkat NFkB inh, 697 NFkB inh, UPR XBP1 act)
CC(=O)N(Cc1cc2ccccc2[nH]c1=O)c1ccc(C)cc1	none
CN(CC(=O)Nc1ccccc1Cl)C(=O)COC(=O)c1ccc(S(=O)(=O)C(F)F)cc1	none
CC(=O)Nc1ccc(NC(=O)CSc2ncc(C(=O)Nc3ccc(Cl)cc3)c(=O)n2C)cc1	none
Cc1ccc(NC(=O)CCC(=O)c2cccs2)c(Br)c1	none
O=C1/C(=C/c2ccc(O)c([N+](=O)[O-])c2)SC(=S)N1Cc1ccccc1	CRFR2-BP antag 108.3
COc1ccc(/C=C/C(=O)c2cc(Cl)cc(Cl)c2O)c(OC)c1	none
Cc1ccnc(N2CCCC(C(=O)Nc3nnc(C)s3)C2)n1 (centres undefined)	none
Cc1c(C(=O)NN)nn(-c2ccc(Cl)cc2)c(=O)c1C#N	CRFR2-BP antag 82.0
CCCCNC(=O)CSc1nnc(Cc2ccc(Cl)c(Cl)c2)c(=O)[nH]1	none
COc1cc2cc(CCCOC(=O)c3cccc(Br)c3)oc(=O)c2cc1OC	none
Cc1cc(C)n2nc(CC(=O)NNC(=O)c3ccccc3Cl)nc2n1	CRFR2-BP antag 103.1
CCc1ccc(NC(=O)NC2CCCCCCC2)cc1	none
COc1ccc(NC(=O)COc2cccc(-n3cnnn3)c2)cc1Cl	none
O=C(O)C(c1ccccc1)C1(O)CCCC1 (centres undefined)	CRFR2-BP antag 97
Cc1cc(C)c(C)c(C(=O)COC(=O)CNC(=O)CNC(=O)c2ccco2)c1C	none
COCCN(C(=S)Nc1ccc(OC)c(Cl)c1)C1CCN(C(C)=O)CC1	none (no result: UPR CHOP act, Jurkat NFkB inh, 697 NFkB inh, UPR XBP1 act)
